Source: ChEMBL document CHEMBL1687728, “Daptomycin versus Friulimicin B: in-depth profiling of Bacillus subtilis cell envelope stress responses” (2009)
Active and inactive are the calls of the source. The rule behind the calls is not given here.

What was measured:
Bacillus subtilis [1] = assay: Induction of liaIH gene expression in Bacillus subtilis at 1 ug/ml by microarray analysis relative to untreated control; type: functional
Method in brief: (§1)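 B. subtilis cells harvested 10 min after antibiotic addition. Pellets were snap-frozen in liquid nitrogen, then RNA was prepared for microarray hybridization. Fold induction is taken against untreated control cells.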

Bacillus subtilis [2] = assay: Induction of liaH gene expression in Bacillus subtilis by real-time RT-PCR; type: functional
Method in brief: (§2)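 Transcript levels measured by one-step real-time RT-PCR with SYBR green detection. Fold change is given as mean ± standard deviation of two independent experiments.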

Bacillus subtilis [3] = assay: Induction of yrhIJ gene expression in Bacillus subtilis at 1 ug/ml by microarray analysis relative to untreated control; type: functional; method in brief: as §1
Bacillus subtilis [4] = assay: Induction of sms-yacKL gene expression in Bacillus subtilis at 1 ug/ml by microarray analysis relative to untreated control; type: functional; method in brief: as §1
Bacillus subtilis [5] = assay: Induction of ywnJ gene expression in Bacillus subtilis at 1 ug/ml by microarray analysis relative to untreated control; type: functional; method in brief: as §1
Bacillus subtilis [6] = assay: Induction of sigW gene expression in Bacillus subtilis by real-time RT-PCR; type: functional; method in brief: as §2
Bacillus subtilis [7] = assay: Induction of yfnI gene expression in Bacillus subtilis at 1 ug/ml by microarray analysis relative to untreated control; type: functional; method in brief: as §1
Bacillus subtilis [8] = assay: Induction of yoxD gene expression in Bacillus subtilis at 1 ug/ml by microarray analysis relative to untreated control; type: functional; method in brief: as §1
Bacillus subtilis [9] = assay: Induction of ylxW gene expression in Bacillus subtilis at 1 ug/ml by microarray analysis relative to untreated control; type: functional; method in brief: as §1
Bacillus subtilis [10] = assay: Induction of ylaC gene expression in Bacillus subtilis by real-time RT-PCR; type: functional; method in brief: as §2
Bacillus subtilis [11] = assay: Induction of sigV-yrhM gene expression in Bacillus subtilis at 1 ug/ml by microarray analysis relative to untreated control; type: functional; method in brief: as §1
Bacillus subtilis [12] = assay: Induction of sigV gene expression in Bacillus subtilis by real-time RT-PCR; type: functional; method in brief: as §2
Bacillus subtilis [13] = assay: Induction of sigX gene expression in Bacillus subtilis by real-time RT-PCR; type: functional; method in brief: as §2
Bacillus subtilis [14] = assay: Induction of yrhH gene expression in Bacillus subtilis at 1 ug/ml by microarray analysis relative to untreated control; type: functional; method in brief: as §1
Bacillus subtilis [15] = assay: Induction of ypuA gene expression in Bacillus subtilis at 1 ug/ml by microarray analysis relative to untreated control; type: functional; method in brief: as §1
Bacillus subtilis [16] = assay: Induction of yqiG gene expression in Bacillus subtilis at 1 ug/ml by microarray analysis relative to untreated control; type: functional; method in brief: as §1
Bacillus subtilis [17] = assay: Induction of pbpI gene expression in Bacillus subtilis at 1 ug/ml by microarray analysis relative to untreated control; type: functional; method in brief: as §1
Bacillus subtilis [18] = assay: Induction of bcrC gene expression in Bacillus subtilis at 1 ug/ml by microarray analysis relative to untreated control; type: functional; method in brief: as §1
Bacillus subtilis [19] = assay: Induction of ycgRQ gene expression in Bacillus subtilis at 1 ug/ml by microarray analysis relative to untreated control; type: functional; method in brief: as §1
Bacillus subtilis [20] = assay: Induction of radC gene expression in Bacillus subtilis at 1 ug/ml by microarray analysis relative to untreated control; type: functional; method in brief: as §1
Bacillus subtilis [21] = assay: Induction of gerAAABAC gene expression in Bacillus subtilis at 1 ug/ml by microarray analysis relative to untreated control; type: functional; method in brief: as §1
Bacillus subtilis [22] = assay: Induction of ywaC gene expression in Bacillus subtilis at 1 ug/ml by microarray analysis relative to untreated control; type: functional; method in brief: as §1
Bacillus subtilis [23] = assay: Induction of yjbC-spx gene expression in Bacillus subtilis at 1 ug/ml by microarray analysis relative to untreated control; type: functional; method in brief: as §1
Bacillus subtilis [24] = assay: Induction of ybeF gene expression in Bacillus subtilis at 1 ug/ml by microarray analysis relative to untreated control; type: functional; method in brief: as §1
Bacillus subtilis [25] = assay: Induction of ywtF gene expression in Bacillus subtilis at 1 ug/ml by microarray analysis relative to untreated control; type: functional; method in brief: as §1
Bacillus subtilis [26] = assay: Induction of yjbQ gene expression in Bacillus subtilis at 1 ug/ml by microarray analysis relative to untreated control; type: functional; method in brief: as §1
Bacillus subtilis [27] = assay: Induction of rodA gene expression in Bacillus subtilis at 1 ug/ml by microarray analysis relative to untreated control; type: functional; method in brief: as §1
Bacillus subtilis [28] = assay: Induction of sigM gene expression in Bacillus subtilis by real-time RT-PCR; type: functional; method in brief: as §2
Bacillus subtilis [29] = assay: Induction of ydaH gene expression in Bacillus subtilis at 1 ug/ml by microarray analysis relative to untreated control; type: functional; method in brief: as §1
Bacillus subtilis [30] = assay: Induction of ypuD gene expression in Bacillus subtilis at 1 ug/ml by microarray analysis relative to untreated control; type: functional; method in brief: as §1
Bacillus subtilis [31] = assay: Induction of ypbG gene expression in Bacillus subtilis at 1 ug/ml by microarray analysis relative to untreated control; type: functional; method in brief: as §1
Bacillus subtilis [32] = assay: Induction of yebC gene expression in Bacillus subtilis at 1 ug/ml by microarray analysis relative to untreated control; type: functional; method in brief: as §1
Bacillus subtilis [33] = assay: Induction of yqjL gene expression in Bacillus subtilis at 1 ug/ml by microarray analysis relative to untreated control; type: functional; method in brief: as §1
Bacillus subtilis [34] = assay: Induction of sigM-yhdLK gene expression in Bacillus subtilis at 1 ug/ml by microarray analysis relative to untreated control; type: functional; method in brief: as §1
Bacillus subtilis [35] = assay: Induction of mreBH gene expression in Bacillus subtilis at 1 ug/ml by microarray analysis relative to untreated control; type: functional; method in brief: as §1
Bacillus subtilis [36] = assay: Induction of sigZ gene expression in Bacillus subtilis by real-time RT-PCR; type: functional; method in brief: as §2
Bacillus subtilis [37] = assay: Induction of yppC gene expression in Bacillus subtilis at 1 ug/ml by microarray analysis relative to untreated control; type: functional; method in brief: as §1
Bacillus subtilis [38] = assay: Induction of sigY gene expression in Bacillus subtilis by real-time RT-PCR; type: functional; method in brief: as §2
Bacillus subtilis [39] = assay: Induction of promoter liaI in Bacillus subtilis at 0.5 to 2 ug/ml; type: functional, organism-based
Method in brief: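 PliaI promoter activity read by β-galactosidase assay in strain BFS2470 (W168 liaI::pMUTIN). Antibiotic concentrations spanned 4 orders of magnitude.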

CC(C)CCCCCCC/C=C\CC(=O)N[C@@H](CC(N)=O)C(=O)N[C@@H]1C(=O)N2CCCC[C@@H]2C(=O)N[C@@H]([C@H](C)C(=O)O)C(=O)N[C@@H](CC(=O)O)C(=O)NCC(=O)N[C@@H](CC(=O)O)C(=O)NCC(=O)N[C@H]([C@H](C)N)C(=O)N[C@@H](C(C)C)C(=O)N2CCC[C@H]2C(=O)N[C@@H]1C [FRIULIMICIN B]
Activity (Bacillus subtilis [1]): inactive
fold change (FC) (Bacillus subtilis [2]): 0.9
fold change (FC) (Bacillus subtilis [3]): 5.7
fold change (FC) (Bacillus subtilis [4]): 7.1
fold change (FC) (Bacillus subtilis [5]): 4.1
fold change (FC) (Bacillus subtilis [6]): 0.9
fold change (FC) (Bacillus subtilis [7]): 4.7
fold change (FC) (Bacillus subtilis [8]): 3.7
fold change (FC) (Bacillus subtilis [9]): 3.5
fold change (FC) (Bacillus subtilis [10]): 2.9
fold change (FC) (Bacillus subtilis [11]): 5.1
fold change (FC) (Bacillus subtilis [12]): 7.4
fold change (FC) (Bacillus subtilis [13]): 0.8
fold change (FC) (Bacillus subtilis [14]): 8.5
fold change (FC) (Bacillus subtilis [15]): 6.5
fold change (FC) (Bacillus subtilis [16]): 3.4
fold change (FC) (Bacillus subtilis [17]): 3.8
fold change (FC) (Bacillus subtilis [18]): 8.2
fold change (FC) (Bacillus subtilis [19]): 5.9
fold change (FC) (Bacillus subtilis [20]): 6.9
Activity (Bacillus subtilis [21]): inactive
fold change (FC) (Bacillus subtilis [22]): 8.7
fold change (FC) (Bacillus subtilis [23]): 7.2
Activity (Bacillus subtilis [24]): inactive
fold change (FC) (Bacillus subtilis [25]): 3.9
fold change (FC) (Bacillus subtilis [26]): 3.4
fold change (FC) (Bacillus subtilis [27]): 3.8
fold change (FC) (Bacillus subtilis [28]): 8.7
fold change (FC) (Bacillus subtilis [29]): 9.1
fold change (FC) (Bacillus subtilis [30]): 6.2
fold change (FC) (Bacillus subtilis [31]): 6.4
fold change (FC) (Bacillus subtilis [32]): 4.1
fold change (FC) (Bacillus subtilis [33]): 8.9
fold change (FC) (Bacillus subtilis [34]): 7.4
fold change (FC) (Bacillus subtilis [35]): 3.1
fold change (FC) (Bacillus subtilis [36]): 1.2
fold change (FC) (Bacillus subtilis [37]): 4.1
fold change (FC) (Bacillus subtilis [38]): 1.8

CCCCCCCCCC(=O)N[C@@H](Cc1c[nH]c2ccccc12)C(=O)N[C@H](CC(N)=O)C(=O)N[C@@H](CC(=O)O)C(=O)N[C@@H]1C(=O)NCC(=O)N[C@@H](CCCN)C(=O)N[C@@H](CC(=O)O)C(=O)N[C@H](C)C(=O)N[C@@H](CC(=O)O)C(=O)NCC(=O)N[C@H](CO)C(=O)N[C@@H]([C@H](C)CC(=O)O)C(=O)N[C@@H](CC(=O)c2ccccc2N)C(=O)O[C@@H]1C
fold change (FC) (Bacillus subtilis [1]): 429
fold change (FC) (Bacillus subtilis [2]): 1170
Activity (Bacillus subtilis [3]): inactive
Activity (Bacillus subtilis [4]): inactive
Activity (Bacillus subtilis [5]): inactive
fold change (FC) (Bacillus subtilis [6]): 1.4
Activity (Bacillus subtilis [7]): inactive
Activity (Bacillus subtilis [8]): inactive
Activity (Bacillus subtilis [9]): inactive
fold change (FC) (Bacillus subtilis [10]): 1
Activity (Bacillus subtilis [11]): inactive
fold change (FC) (Bacillus subtilis [12]): 2.4
fold change (FC) (Bacillus subtilis [13]): 0.8
fold change (FC) (Bacillus subtilis [14]): 3.1
Activity (Bacillus subtilis [15]): inactive
Activity (Bacillus subtilis [16]): inactive
Activity (Bacillus subtilis [17]): inactive
fold change (FC) (Bacillus subtilis [18]): 3.3
Activity (Bacillus subtilis [19]): inactive
Activity (Bacillus subtilis [20]): inactive
fold change (FC) (Bacillus subtilis [21]): 15
fold change (FC) (Bacillus subtilis [22]): 4.5
Activity (Bacillus subtilis [23]): inactive
fold change (FC) (Bacillus subtilis [24]): 4.6
Activity (Bacillus subtilis [39]): Active
Activity (Bacillus subtilis [25]): inactive
Activity (Bacillus subtilis [26]): inactive
Activity (Bacillus subtilis [27]): inactive
fold change (FC) (Bacillus subtilis [28]): 2.4
fold change (FC) (Bacillus subtilis [29]): 3.3
Activity (Bacillus subtilis [30]): inactive
Activity (Bacillus subtilis [31]): inactive
Activity (Bacillus subtilis [32]): inactive
fold change (FC) (Bacillus subtilis [33]): 3.3
Activity (Bacillus subtilis [34]): inactive
fold change (FC) (Bacillus subtilis [35]): 3.9
fold change (FC) (Bacillus subtilis [36]): 1
Activity (Bacillus subtilis [37]): inactive
fold change (FC) (Bacillus subtilis [38]): 0.9
